# Measurements: ChEMBL document CHEMBL3414471 (J Med Chem, 2015)
# pEC50, pIC50: −log10 of the molar value. Active and inactive are the calls of the source. The rule behind the calls is not given here.
# Key:
# [1] = biological target: T1, 5-hydroxytryptamine receptor 2A (Homo sapiens, UniProt P28223); test: Agonist activity at human 5-HT2A receptor expressed in HEK293 cells assessed as calcium flux at 10 uM by FLIPR assay; type: functional, cell-based
# Outline: (§1)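 Flp-In-293 cells stably expressing human 5-HT2A, 5-HT2B or 5-HT2C-INI, grown in DMEM with 10% dialyzed FBS, then plated for 24 h in 1% dialyzed FBS. Cells were loaded 1 h at 37 °C with calcium dye in Hepes-buffered HBSS, pH 7.40, containing 2.5 mM probenecid. FLIPR read 10 s baseline, then 120 s after drug addition.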
# [2] = biological target: T2, 5-hydroxytryptamine receptor 2C (Homo sapiens) (UniProt P28335); test: Agonist activity at human 5-HT2C receptor expressed in HEK293 cells assessed as calcium flux by FLIPR assay relative to 5-HT; type: functional, cell-based
# T2 sequence (whole entry): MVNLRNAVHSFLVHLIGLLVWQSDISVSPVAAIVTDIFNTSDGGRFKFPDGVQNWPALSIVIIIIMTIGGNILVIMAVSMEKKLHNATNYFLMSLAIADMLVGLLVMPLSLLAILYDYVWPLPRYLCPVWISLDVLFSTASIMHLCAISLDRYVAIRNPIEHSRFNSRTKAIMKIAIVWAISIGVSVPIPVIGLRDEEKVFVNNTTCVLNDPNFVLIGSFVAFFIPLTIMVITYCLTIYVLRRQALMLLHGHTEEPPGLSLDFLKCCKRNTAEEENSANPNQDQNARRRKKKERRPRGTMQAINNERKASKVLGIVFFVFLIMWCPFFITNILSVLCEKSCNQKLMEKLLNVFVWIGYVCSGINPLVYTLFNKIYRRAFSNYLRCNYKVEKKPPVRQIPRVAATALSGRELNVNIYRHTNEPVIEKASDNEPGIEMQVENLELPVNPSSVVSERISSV
# Outline: (§2)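 Flp-In-293 cells stably expressing human 5-HT2A, 5-HT2B or 5-HT2C-INI; grown 24–48 h in DMEM/10% dialyzed FBS, plated on poly-L-Lys at 12000 cells/well in 1% dialyzed FBS for 24 h. Loaded 1 h at 37 °C with calcium dye in HBSS, 20 mM Hepes pH 7.40, 2.5 mM probenecid.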
# [3] = biological target: T3, 5-hydroxytryptamine receptor 2C (Homo sapiens, UniProt P28335); test: Agonist activity at human 5-HT2C receptor expressed in HEK293 cells assessed as calcium flux by FLIPR assay; type: functional, cell-based
# T3 sequence (P28335 whole entry): T2 sequence (whole entry)
# [4] = biological target: T4, 5-hydroxytryptamine receptor 2B (Homo sapiens, UniProt P41595); test: Agonist activity at human 5-HT2B receptor expressed in HEK293 cells assessed as calcium flux at 10 uM by FLIPR assay; type: functional, cell-based; outline: as §1
# T4 sequence (P41595 whole entry): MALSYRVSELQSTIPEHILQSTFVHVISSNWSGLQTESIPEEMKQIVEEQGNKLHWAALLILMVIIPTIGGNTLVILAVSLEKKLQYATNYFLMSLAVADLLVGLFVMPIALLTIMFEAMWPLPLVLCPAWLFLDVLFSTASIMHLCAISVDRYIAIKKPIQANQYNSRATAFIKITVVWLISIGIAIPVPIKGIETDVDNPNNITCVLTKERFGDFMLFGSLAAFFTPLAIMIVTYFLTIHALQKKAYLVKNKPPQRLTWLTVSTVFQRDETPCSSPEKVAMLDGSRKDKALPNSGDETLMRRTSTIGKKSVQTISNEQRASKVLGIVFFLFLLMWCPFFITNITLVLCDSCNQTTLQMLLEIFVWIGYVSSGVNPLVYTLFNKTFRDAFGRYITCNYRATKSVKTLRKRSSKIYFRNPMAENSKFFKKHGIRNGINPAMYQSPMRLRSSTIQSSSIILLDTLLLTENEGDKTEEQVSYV
# [5] = biological target: T4, 5-hydroxytryptamine receptor 2B; test: Agonist activity at human 5-HT2B receptor expressed in HEK293 cells assessed as calcium flux by FLIPR assay relative to 5-HT; type: functional, cell-based; outline: as §2
# [6] = biological target: T1, 5-hydroxytryptamine receptor 2A; test: Agonist activity at human 5-HT2A receptor expressed in HEK293 cells assessed as calcium flux by FLIPR assay; type: functional, cell-based
# [7] = biological target: T4, 5-hydroxytryptamine receptor 2B; test: Agonist activity at human 5-HT2B receptor expressed in HEK293 cells assessed as calcium flux by FLIPR assay; type: functional, cell-based
# [8] = biological target: T1, 5-hydroxytryptamine receptor 2A; test: Agonist activity at human 5-HT2A receptor expressed in HEK293 cells assessed as calcium flux by FLIPR assay relative to 5-HT; type: functional, cell-based; outline: as §2
# [9] = tested on: Salmonella typhimurium; test: Mutagenic activity in Salmonella typhimurium TA98 at 10 to 100 uM by ames test; type: toxicity, organism-based; conditions: salmonella enterica subsp. enterica serovar typhimurium
# Outline: (§3)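 Ames fluctuation test in Salmonella strains TA98, TA100, TA1535 and TA1537, with and without S9, at 10, 50 and 100 µM; scored negative or positive.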
# [10] = Permeability from basolateral to apical side in human Caco2 cells at pH 7.4; type: ADME, cell-based; conditions: caco-2, pH 7.4
# Outline: (§4)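 Caco-2 monolayer permeability measured A–B and B–A in pH 7.4 buffer, reported as ×10−6 cm/s; A–B/B–A ratio derived from these.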
# [11] = Plasma protein binding in human at 10 uM; type: ADME, cell-free
# Outline: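 Human plasma protein binding determined at 10 µM compound, expressed as % bound.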
# [12] = tested on: Liver; test: Metabolic stability in mouse liver microsomes; type: ADME
# Outline: (§5)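 Incubation with human or CD-1 mouse liver microsomes for 1 h; stability expressed as % parent compound remaining.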
# [13] = tested on: Salmonella typhimurium; test: Mutagenic activity in Salmonella typhimurium TA98 at 10 to 100 uM by ames test in presence of S9 mixture; type: toxicity, organism-based; conditions: salmonella enterica subsp. enterica serovar typhimurium; outline: as §3
# [14] = biological target: Voltage-gated inwardly rectifying potassium channel KCNH2 (Homo sapiens, UniProt Q12809); test: Inhibition of human ERG channel expressed in CHO cells by patch clamp method; type: cell-based
# Chain of Voltage-gated inwardly rectifying potassium channel KCNH2 (Q12809 whole entry): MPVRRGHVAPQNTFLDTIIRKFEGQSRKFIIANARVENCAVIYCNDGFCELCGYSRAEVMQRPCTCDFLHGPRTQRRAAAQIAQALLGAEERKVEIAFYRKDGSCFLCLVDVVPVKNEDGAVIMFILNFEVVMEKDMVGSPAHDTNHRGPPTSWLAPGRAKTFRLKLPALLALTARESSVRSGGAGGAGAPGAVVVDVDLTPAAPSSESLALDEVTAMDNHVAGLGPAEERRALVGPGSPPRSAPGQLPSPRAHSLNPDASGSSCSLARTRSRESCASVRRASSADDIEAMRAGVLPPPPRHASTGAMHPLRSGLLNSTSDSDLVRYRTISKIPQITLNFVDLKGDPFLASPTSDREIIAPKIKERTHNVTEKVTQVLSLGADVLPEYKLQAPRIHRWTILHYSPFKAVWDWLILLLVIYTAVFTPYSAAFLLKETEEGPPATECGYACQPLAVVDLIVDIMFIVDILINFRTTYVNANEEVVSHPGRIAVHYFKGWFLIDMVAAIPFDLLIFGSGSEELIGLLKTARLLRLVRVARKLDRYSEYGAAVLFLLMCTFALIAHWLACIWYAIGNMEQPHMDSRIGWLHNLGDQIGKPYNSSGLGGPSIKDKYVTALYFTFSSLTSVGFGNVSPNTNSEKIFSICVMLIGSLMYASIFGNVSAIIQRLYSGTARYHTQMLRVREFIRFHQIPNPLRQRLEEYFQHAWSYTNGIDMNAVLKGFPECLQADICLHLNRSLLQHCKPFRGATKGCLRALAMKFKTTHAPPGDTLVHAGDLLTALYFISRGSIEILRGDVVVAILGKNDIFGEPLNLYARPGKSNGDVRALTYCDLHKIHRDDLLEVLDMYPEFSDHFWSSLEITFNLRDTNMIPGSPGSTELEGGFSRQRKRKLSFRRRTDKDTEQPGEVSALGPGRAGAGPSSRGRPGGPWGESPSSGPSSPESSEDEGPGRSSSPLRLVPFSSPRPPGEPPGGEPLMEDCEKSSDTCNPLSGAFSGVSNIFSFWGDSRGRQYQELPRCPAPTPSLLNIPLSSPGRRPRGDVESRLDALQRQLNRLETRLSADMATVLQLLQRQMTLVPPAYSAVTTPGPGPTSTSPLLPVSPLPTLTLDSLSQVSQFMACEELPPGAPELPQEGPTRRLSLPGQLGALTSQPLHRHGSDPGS
# [15] = tested on: Salmonella typhimurium; test: Mutagenic activity in Salmonella typhimurium TA1537 at 10 to 100 uM by ames test in presence of S9 mixture; type: toxicity, organism-based; conditions: salmonella enterica subsp. enterica serovar typhimurium; outline: as §3
# [16] = tested on: Salmonella typhimurium; test: Mutagenic activity in Salmonella typhimurium TA1535 at 10 to 100 uM by ames test in presence of S9 mixture; type: toxicity, organism-based; conditions: salmonella enterica subsp. enterica serovar typhimurium; outline: as §3
# [17] = Permeability from apical to basolateral side in human Caco2 cells at pH 7.4; type: ADME, cell-based; conditions: caco-2, pH 7.4; outline: as §4
# [18] = tested on: Salmonella typhimurium; test: Mutagenic activity in Salmonella typhimurium TA1535 at 10 to 100 uM by ames test; type: toxicity, organism-based; conditions: salmonella enterica subsp. enterica serovar typhimurium; outline: as §3
# [19] = tested on: Salmonella typhimurium; test: Mutagenic activity in Salmonella typhimurium TA100 at 10 to 100 uM by ames test in presence of S9 mixture; type: toxicity, organism-based; conditions: salmonella enterica subsp. enterica serovar typhimurium; outline: as §3
# [20] = tested on: Salmonella typhimurium; test: Mutagenic activity in Salmonella typhimurium TA1537 at 10 to 100 uM by ames test; type: toxicity, organism-based; conditions: salmonella enterica subsp. enterica serovar typhimurium; outline: as §3
# [21] = tested on: Liver microsome; test: Metabolic stability in human liver microsomes; type: ADME; outline: as §5
# [22] = tested on: Salmonella typhimurium; test: Mutagenic activity in Salmonella typhimurium TA100 at 10 to 100 uM by ames test; type: toxicity, organism-based; conditions: salmonella enterica subsp. enterica serovar typhimurium; outline: as §3
# [23] = biological target: T2, 5-hydroxytryptamine receptor 2C (Homo sapiens); test: Agonist activity at human 5-HT2C receptor expressed in HEK293 cells assessed as calcium flux at 10 uM by FLIPR assay; type: functional, cell-based; outline: as §1
# [24] = biological target: T4, 5-hydroxytryptamine receptor 2B; test: Agonist activity at 5HT2B receptor (unknown origin) relative to control; outline: as §2
# T1 sequence (P28223 whole entry): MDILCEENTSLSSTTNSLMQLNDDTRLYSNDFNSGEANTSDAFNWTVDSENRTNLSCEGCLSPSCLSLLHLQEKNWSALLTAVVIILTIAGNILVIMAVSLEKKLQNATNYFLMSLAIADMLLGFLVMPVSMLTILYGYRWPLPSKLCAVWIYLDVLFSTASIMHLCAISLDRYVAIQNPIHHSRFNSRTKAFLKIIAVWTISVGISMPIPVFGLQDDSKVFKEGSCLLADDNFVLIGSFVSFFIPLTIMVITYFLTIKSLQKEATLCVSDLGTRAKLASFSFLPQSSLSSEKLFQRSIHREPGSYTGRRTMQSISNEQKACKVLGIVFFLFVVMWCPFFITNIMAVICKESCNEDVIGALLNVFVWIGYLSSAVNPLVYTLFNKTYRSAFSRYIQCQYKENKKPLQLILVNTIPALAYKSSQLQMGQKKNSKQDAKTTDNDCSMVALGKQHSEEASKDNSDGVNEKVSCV
SMILES,Activity [1],Emax [2] [%],pEC50 [3],Emax [5] [%],pEC50 [7],other results
C=C(F)COc1ccc(F)cc1[C@@H]1C[C@H]1CN,inactive,62,6.01,,,Activity [4]: inactive
NC[C@@H]1C[C@H]1c1cc(Cl)ccc1OCC(F)F,,64,6.04,30,5.83,pEC50 [6]: 5.88; Emax [8]: 43%
NC[C@H]1C[C@@H]1c1cc(Cl)ccc1OCC1CC1,inactive,75,6.60,20,5.30,
CCCOc1ccc(F)cc1[C@@H]1C[C@H]1CN,inactive,80,6.53,11,6.13,
CC(C)Oc1ccc(Cl)cc1[C@H]1C[C@@H]1CN,,,7.04,,6.00,pEC50 [6]: 5.40
NC[C@H]1C[C@@H]1c1cc(Cl)ccc1OCC(F)F,,81,7.04,27,6.08,pEC50 [6]: 5.74; Emax [8]: 31%
C=CCOc1ccc(F)cc1[C@@H]1C[C@H]1CN,,87,6.80,,,pEC50 [6]: 6.16; Activity [4]: inactive; Emax [8]: 56%
C=CCOc1ccc(Cl)cc1[C@H]1C[C@@H]1CN.O=C(O)C(F)(F)F,inactive,80,7.22,32,5.66,Activity [9]: Non-toxic; permeability [10]: 9.8 ×10⁻⁶ cm/s; PPB [11]: 75%; Stability [12]: 60%; Activity [13]: Non-toxic; pIC50 [14]: 6.57; Activity [15]: Non-toxic; Activity [16]: Non-toxic; permeability [17]: 35.6 ×10⁻⁶ cm/s; Activity [18]: Non-toxic; Activity [19]: Non-toxic; Activity [20]: Non-toxic; Stability [21]: 52%; Activity [22]: Non-toxic
NC[C@@H]1C[C@H]1c1cc(Cl)ccc1OCC1CC1,inactive,51,5.97,32,5.52,
CCOc1ccc(Cl)cc1[C@@H]1C[C@H]1CN,inactive,72,6.19,26,5.64,
CC(C)Oc1ccc(Cl)cc1[C@@H]1C[C@H]1CN,,,5.61,,5.25,
NC[C@H]1C[C@@H]1c1cc(Cl)ccc1OCCCF,inactive,60,6.69,22,5.31,
C=C(F)COc1ccc(F)cc1[C@H]1C[C@@H]1CN,,91,7.66,,,pEC50 [6]: 5.78; Activity [4]: inactive
C[C@H]1CNCCc2ccc(Cl)cc21,,,,,,Emax [8]: 68%
C#CCOc1ccc(Cl)cc1[C@@H]1C[C@H]1CN,inactive,71,6.44,30,5.36,
C=C(C)COc1ccc(Cl)cc1[C@@H]1C[C@H]1CN,inactive,,,39,5.22,Activity [23]: inactive
C=C(C)COc1ccc(Cl)cc1[C@H]1C[C@@H]1CN,,90,6.67,32,6.37,pEC50 [6]: 6.04; Emax [8]: 26%

SMILES,Activity [1],Emax [2] [%],pEC50 [3],Emax [5] [%],pEC50 [7],other results
C#CCOc1ccc(Cl)cc1[C@H]1C[C@@H]1CN,,65,7.20,29,5.34,pEC50 [6]: 6.00; Emax [8]: 21%
CCCOc1ccc(F)cc1[C@H]1C[C@@H]1CN,,88,7.96,33,5.70,pEC50 [6]: 5.99; Emax [8]: 15%
CSCCOc1ccc(Cl)cc1[C@@H]1C[C@H]1CN,inactive,11,5.75,,,Activity [4]: inactive
CCCCOc1ccc(Cl)cc1[C@@H]1C[C@H]1CN,,50,6.17,,,Activity [4]: inactive
CCCCOc1ccc(Cl)cc1[C@H]1C[C@@H]1CN,,33,6.54,,,Activity [4]: inactive
C=C(F)COc1ccc(Cl)cc1[C@@H]1C[C@H]1CN,inactive,,,33,5.16,Activity [23]: inactive
NC[C@@H]1C[C@H]1c1cc(Cl)ccc1OCCF,inactive,59,5.95,31,5.34,
NC[C@@H]1C[C@H]1c1cc(F)ccc1OCCF,,77,6.29,,,pEC50 [6]: 5.52; Activity [4]: inactive; Emax [8]: 20%
COCCOc1ccc(Cl)cc1[C@@H]1C[C@H]1CN,inactive,45,6.18,32,5.28,
NC[C@@H]1C[C@H]1c1cc(Cl)ccc1OCCCF,inactive,24,5.90,22,5.21,
C=CCOc1ccc(Cl)cc1[C@@H]1C[C@H]1CN,inactive,42,6.13,28,5.37,
CCCOc1ccc(Cl)cc1[C@@H]1C[C@H]1CN,inactive,31,5.91,21,5.52,
c1cc2c3c(c1)[C@H]1CCC[C@H]1N3CCNC2,,,,,,Emax [24]: 40%
COCCOc1ccc(Cl)cc1[C@H]1C[C@@H]1CN,inactive,8,6.74,,,Activity [4]: inactive
CSCCOc1ccc(Cl)cc1[C@H]1C[C@@H]1CN,inactive,24,6.61,,,Activity [4]: inactive
c1cc2c3c(c1)[C@H]1CCC[C@H]1CN3CCNC2,,,,,,Emax [24]: 50%
CCOc1ccc(Cl)cc1[C@H]1C[C@@H]1CN,,91,7.89,45,7.07,pEC50 [6]: 5.92; Emax [8]: 49%
